Assay results taken from ChEMBL document CHEMBL2380276, “Synthesis and antiproliferative evaluation of piperazine-1-carbothiohydrazide derivatives of indolin-2-one” (Bioorg Med Chem Lett, 2013).
pIC50: −log10 of the molar value.

Columns and labels:
Type in all cases: functional, cell-based
[1] = test system: HCT-116; assay: Cytotoxicity against human HCT116 cells assessed as growth inhibition after 72 hrs by MTT assay; details: HCT-116, 72 h
How it was run: (§1)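 MTT proliferation assay; cells exposed 72 h, first screened at 100 μM with ≥50% inhibition versus vehicle-treated cells counted active; active compounds then tested at various concentrations to derive IC50 (concentration giving 50% proliferation inhibition). Sunitinib positive control. Means ± SD of three separate experiments.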

[2] = test system: MCF7; assay: Cytotoxicity against human MCF7 cells assessed as growth inhibition after 72 hrs by MTT assay; details: MCF7, 72 h; how it was run: as §1
[3] = test system: A549; assay: Cytotoxicity against human A549 cells assessed as growth inhibition after 72 hrs by MTT assay; details: A549, 72 h; how it was run: as §1

Row | SMILES | pIC50 [1] | pIC50 [2] | pIC50 [3]
1 | O=C1Nc2ccc(Cl)cc2/C1=N/NC(=S)N1CCN(c2ccccc2[N+](=O)[O-])CC1 | 5.34 | 5.13 | 5.25
2 | O=C1Nc2cccc(Cl)c2/C1=N/NC(=S)N1CCN(c2ccccc2)CC1 | 4.38 | 4.28 | 4.25
3 | O=C1Nc2cc(Cl)ccc2/C1=N/NC(=S)N1CCN(c2ccccc2)CC1 | 4.75 | 4.64 | 4.56
4 | COc1ccc2c(c1)/C(=N/NC(=S)N1CCN(c3ccccc3)CC1)C(=O)N2 | 5.02 | 4.84 | 5.12
5 | O=C1Nc2cccc(Br)c2/C1=N/NC(=S)N1CCN(c2ccccc2)CC1 | 4.47 | 4.39 | 4.27
6 | O=C1Nc2ccc(Cl)cc2/C1=N/NC(=S)N1CCN(c2ccccc2F)CC1 | 5.08 | 4.82 | 4.98
7 | O=C1Nc2c(Br)cc(Br)cc2/C1=N/NC(=S)N1CCN(c2ccccc2)CC1 | 5.20 | 4.94 | 5.21
8 | O=C1Nc2ccccc2/C1=N/NC(=S)Nc1ccccc1 | < 4.00 | < 4.00 | < 4.00
9 | Cc1ccc(NC(=S)N/N=C2\C(=O)Nc3ccc(Cl)cc32)c(C)c1 | < 4.00 | < 4.00 | < 4.00
10 | Cc1ccc(N2CCN(C(=S)N/N=C3\C(=O)Nc4ccc(Cl)cc43)CC2)cc1 | 5.19 | 4.77 | 4.99
11 | O=C1Nc2ccc(Cl)cc2/C1=N/NC(=S)N1CCN(c2ccc(F)cc2)CC1 | 5.20 | 4.91 | 5.05
12 | O=C1Nc2ccc(Cl)cc2/C1=N/NC(=S)N1CCN(c2ccccc2)CC1 | 5.46 | 4.98 | 5.13
13 | O=C1Nc2ccc([N+](=O)[O-])cc2/C1=N/NC(=S)N1CCN(c2ccccc2)CC1 | 4.82 | 4.63 | 4.75
14 | Cc1ccc(N2CCN(C(=S)N/N=C3\C(=O)Nc4ccc(Cl)cc43)CC2)c(C)c1 | 5.14 | 4.97 | 5.44
15 | O=C1Nc2ccc(F)cc2/C1=N/NC(=S)N1CCN(c2ccccc2)CC1 | 4.91 | 4.61 | 4.68
16 | O=C1Nc2ccc(Cl)cc2/C1=N/NC(=S)N1CCN(c2ccc(Cl)c(Cl)c2)CC1 | 5.24 | 4.97 | 5.10
17 | Cc1ccccc1N1CCN(C(=S)N/N=C2\C(=O)Nc3ccc(Cl)cc32)CC1 | 5.31 | 4.96 | 5.19
18 | O=C1Nc2ccc(Cl)cc2/C1=N/NC(=S)N1CCN(c2ccc(Cl)cc2)CC1 | 5.27 | 4.88 | 5.09
19 | O=C1Nc2ccc(Cl)cc2/C1=N/NC(=S)Nc1ccccc1 | 4.51 | 4.46 | 4.48
20 | O=C1Nc2ccc(Cl)cc2/C1=N/NC(=S)N1CCN(c2ccccc2Cl)CC1 | 5.31 | 4.93 | 5.10
21 | O=C1Nc2ccccc2/C1=N/NC(=S)N1CCN(c2ccccc2)CC1 | 4.95 | 4.60 | 4.73
22 | O=C1Nc2ccc(Br)cc2/C1=N/NC(=S)N1CCN(c2ccccc2)CC1 | 4.98 | 4.69 | 4.91
23 | O=C1Nc2cc(Br)ccc2/C1=N/NC(=S)N1CCN(c2ccccc2)CC1 | 4.84 | 4.71 | 4.80
24 | COc1ccc(N2CCN(C(=S)N/N=C3\C(=O)Nc4ccc(Cl)cc43)CC2)cc1 | 5.11 | 4.86 | 5.11
25 | O=C1Nc2ccc(Cl)cc2/C1=N/NC(=S)N1CCN(c2ccc(F)cc2F)CC1 | 5.23 | 4.70 | 4.94
26 | O=C1Nc2ccc(Cl)cc2/C1=N/NC(=S)N1CCN(c2ccc([N+](=O)[O-])cc2)CC1 | 4.92 | 4.68 | 4.93
27 | CCN(CC)CCNC(=O)c1c(C)[nH]c(/C=C2\C(=O)Nc3ccc(F)cc32)c1C [SUNITINIB] | 5.33 | 5.20 | 5.61
28 | Cc1ccc2c(c1)/C(=N/NC(=S)N1CCN(c3ccccc3)CC1)C(=O)N2 | 5.02 | 4.83 | 5.01
